Results published in ChEMBL document CHEMBL1138069, “Synthesis and SAR of 1,3-disubstituted cyclohexylmethyl urea and amide derivatives as non-peptidic motilin receptor antagonists” (Bioorg Med Chem Lett, 2006).
The source made the active and inactive calls. The calls are words filed in the database; no cut-off is given here.

How the values were obtained:
Motilin receptor [1] = molecular target: T1, Motilin receptor (Homo sapiens, UniProt O43193); experiment: Activity at human motilin receptor transfected in HEK293 cells assessed as inhibition of motilin-induced intracellular calcium mobilization; assay type: functional, cell-based
[2] = molecular target: Motilin receptor (Oryctolagus cuniculus) (UniProt A5A4K8); experiment: Agonist activity at rabbit duodenum motilin receptor by tissue contractility assay at 10 uM; assay type: functional
Motilin receptor [3] = molecular target: T1, Motilin receptor; experiment: Agonist activity at human motilin receptor transfected in HEK293 cells assessed as inhibition of motilin-induced intracellular calcium mobilization at 30 uM; assay type: functional, cell-based
Motilin receptor [4] = molecular target: T2, Motilin receptor (Oryctolagus cuniculus, UniProt A5A4K8); experiment: Inhibition of [125]I-motilin binding to rabbit motilin receptor
Summary of the method: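 Rabbit colon membranes, homogenized in Tris–HCl pH 7.5 and centrifuged, with the pellet stored frozen. Bound tracer was separated by centrifugation. Nonspecific binding was taken with unlabeled porcine motilin. IC50 values are means of at least two separate determinations.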

[5] = molecular target: Motilin receptor (Oryctolagus cuniculus) (UniProt A5A4K8); experiment: Inhibition of [125]I-motilin binding to rabbit motilin receptor at 1 uM
Motilin receptor [6] = molecular target: T2, Motilin receptor; experiment: Inhibition of [125]I-motilin binding to rabbit motilin receptor
Motilin receptor [7] = molecular target: T2, Motilin receptor; experiment: Activity at rabbit duodenum motilin receptor by tissue contractility assay; assay type: functional

T1 sequence (O43193 whole entry): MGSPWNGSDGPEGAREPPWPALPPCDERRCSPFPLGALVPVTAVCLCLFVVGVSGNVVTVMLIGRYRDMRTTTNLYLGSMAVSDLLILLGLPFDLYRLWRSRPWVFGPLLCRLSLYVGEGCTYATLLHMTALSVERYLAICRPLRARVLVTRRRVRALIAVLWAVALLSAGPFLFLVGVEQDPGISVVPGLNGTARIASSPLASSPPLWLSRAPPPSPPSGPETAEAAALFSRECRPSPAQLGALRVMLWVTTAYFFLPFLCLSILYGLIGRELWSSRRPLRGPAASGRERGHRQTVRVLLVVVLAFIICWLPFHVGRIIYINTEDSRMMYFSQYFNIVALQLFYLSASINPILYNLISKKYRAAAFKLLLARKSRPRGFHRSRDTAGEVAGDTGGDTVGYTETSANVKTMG
T2 sequence (A5A4K8 whole entry): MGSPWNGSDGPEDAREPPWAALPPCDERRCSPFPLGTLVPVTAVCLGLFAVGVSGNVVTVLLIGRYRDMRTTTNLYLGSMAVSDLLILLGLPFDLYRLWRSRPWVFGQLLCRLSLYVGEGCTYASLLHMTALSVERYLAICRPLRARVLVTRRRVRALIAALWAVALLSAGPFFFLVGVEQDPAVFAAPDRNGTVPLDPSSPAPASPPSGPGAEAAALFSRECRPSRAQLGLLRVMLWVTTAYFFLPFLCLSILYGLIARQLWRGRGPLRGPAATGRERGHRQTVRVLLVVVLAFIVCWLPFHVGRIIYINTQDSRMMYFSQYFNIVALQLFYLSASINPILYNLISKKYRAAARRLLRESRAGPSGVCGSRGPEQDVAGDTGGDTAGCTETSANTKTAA
Motilin receptor (Oryctolagus cuniculus), sequence (A5A4K8 as listed by the source): as the sequence (A5A4K8 whole entry) above

Row | Compound | Activity [2] | Activity (Motilin receptor [3]) | IC50 (Motilin receptor [4]) [nM] | inhibition [5] [%] | also measured
1 | O=C(Nc1ccccc1)N(CC1CCCC(N(Cc2ccccc2)C(=O)CCc2ccccc2)C1)c1cccc(OCCN2CCOCC2)c1 (stereo unspecified) |  |  | 730 |  | 
2 | O=C(c1ccc(F)cc1)N(CC1CCCC(N(Cc2cccc([N+](=O)[O-])c2)C(=O)C(Cl)(Cl)Cl)C1)c1cccc(OCCN2CCCC2)c1 (stereo unspecified) | inactive | inactive | 14 |  | IC50 (Motilin receptor [1]): 52 nM
3 | O=C(Nc1ccccc1)N(CC1=C[C@@](Cc2ccccc2)(NC(=O)C(Cl)(Cl)Cl)CC1)c1cccc(OCCN2CCOCC2)c1 |  |  | 20 |  | 
4 | O=C(Nc1ccccc1)N(c1cccc(OCCN2CCOCC2)c1)C1CCC(CN(Cc2cccc(Cl)c2)C(=O)C(Cl)(Cl)Cl)C1 (stereo unspecified) |  |  |  | 4 | 
5 | CC(C)(C)C(=O)N(Cc1ccccc1)C1CCCC(CN(C(=O)c2ccc(F)cc2)c2cccc(OCCN3CCOCC3)c2)C1 (racemic) | inactive | inactive | 772 |  | 
6 | CC(C)(C)C(=O)N(Cc1ccccc1)C1CCCC(CN(C(=O)Nc2ccccc2)c2cccc(OCCN3CCCC3)c2)C1 (racemic) |  |  |  |  | IC50 (Motilin receptor [6]): 21 nM
7 | O=C(Nc1ccccc1)N(CC1CCCC(N(Cc2ccccc2)C(=O)C(Cl)(Cl)Cl)C1)c1cccc(OCCN2CCOCC2)c1 (racemic) |  |  | 957 |  | 
8 | O=C(c1ccc(F)cc1)N(CC1CCCC(N(Cc2cccc(Cl)c2)C(=O)C(Cl)(Cl)Cl)C1)c1cccc(OCCN2CCCC2)c1 (racemic) | inactive | inactive | 58 |  | IC50 (Motilin receptor [1]): 267 nM
9 | O=C(c1ccc(F)cc1)N(CC1CCCC(N(Cc2cccc(Cl)c2)C(=O)C(Cl)(Cl)Cl)C1)c1cccc(OCCN2CCCCC2)c1 (racemic) | inactive | inactive | 63 |  | IC50 (Motilin receptor [7]): 21 nM; IC50 (Motilin receptor [1]): 228 nM
10 | COc1cccc(C(=O)NC2CCCC(CN(C(=O)Nc3ccccc3)c3cccc(OCCN4CCOCC4)c3)C2)c1 (racemic) |  |  |  | 26 | 
11 | O=C(Nc1ccccc1)N(CC1CCCC(N(Cc2cccc(Cl)c2)C(=O)C(Cl)(Cl)Cl)C1)c1cccc(OCCN2CCOCC2)c1 (racemic) |  |  |  | 23 | 

The next lines start with results.

Row | Activity [2] | Activity (Motilin receptor [3]) | IC50 (Motilin receptor [4]) [nM] | inhibition [5] [%] | Compound | also measured
12 | inactive | inactive |  |  | CC(C)(C)C(=O)N(Cc1ccccc1)[C@@H]1CCC[C@H](CN(C(=O)c2ccc(F)cc2)c2cccc(OCCN3CCCC3)c2)C1 | IC50 (Motilin receptor [1]): 338 nM
13 |  |  | 10 |  | O=C(Nc1ccccc1)N(CC1=C[C@@](Cc2cccc(Cl)c2)(NC(=O)C(Cl)(Cl)Cl)CC1)c1cccc(OCCN2CCOCC2)c1 | 
14 | inactive | inactive |  |  | CC(C)(C)C(=O)N(Cc1ccccc1)[C@H]1CCC[C@@H](CN(C(=O)c2ccc(F)cc2)c2cccc(OCCN3CCCC3)c2)C1 | IC50 (Motilin receptor [1]): 2480 nM
15 | inactive | inactive | 58 |  | O=C(c1ccc(F)cc1)N(CC1CCCC(N(Cc2ccccc2)C(=O)C(Cl)(Cl)Cl)C1)c1cccc(OCCN2CCCC2)c1 (racemic) | IC50 (Motilin receptor [7]): 27 nM
16 |  |  | 1160 |  | O=C(Nc1ccccc1)N(CC1CCCC(N(Cc2ccccc2)C(=O)c2cccc([N+](=O)[O-])c2)C1)c1cccc(OCCN2CCOCC2)c1 (racemic) | 
17 |  |  | 35 |  | O=C(Nc1ccccc1)N(CC1CCCC(N(Cc2cccc([N+](=O)[O-])c2)C(=O)C(Cl)(Cl)Cl)C1)c1cccc(OCCN2CCOCC2)c1 (racemic) | 
18 |  |  | 656 |  | O=C(Nc1ccccc1)N(CC1CCCC(N(Cc2ccccc2)C(=O)c2ccco2)C1)c1cccc(OCCN2CCOCC2)c1 (racemic) | 
19 | inactive | inactive |  |  | CC(C)(C)C(=O)N(Cc1ccccc1)C1CCCC(CN(C(=O)c2ccc(F)cc2)c2cccc(OCCN3CCCC3)c2)C1 (racemic) | IC50 (Motilin receptor [1]): 990 nM
20 |  |  | 650 |  | COc1cccc(C(=O)N(Cc2cccc(Cl)c2)C2CCCC(CN(C(=O)Nc3ccccc3)c3cccc(OCCN4CCOCC4)c3)C2)c1 (racemic) | 
21 |  |  |  | 50 | CC(C)(C)C(=O)N(Cc1ccccc1)C1CCCC(CN(C(=O)Nc2ccccc2)c2cccc(OCCN3CCOCC3)c2)C1 (racemic) | 
22 |  |  |  | 6 | COc1cccc(C(=O)N(Cc2cccc(Cl)c2)C2CCC(CN(C(=O)Nc3ccccc3)c3cccc(OCCN4CCOCC4)c3)CC2)c1 (racemic) | 
23 |  |  |  | 58 | O=C(Nc1ccccc1)N(CC1CCCC(N(Cc2cccc(C(F)(F)F)c2)C(=O)C(Cl)(Cl)Cl)C1)c1cccc(OCCN2CCOCC2)c1 (racemic) | 
24 |  |  |  | 3 | O=C(Nc1ccccc1)N(CC1CCCC(N(Cc2ccccc2)C(=O)c2ccc(-c3ccccc3)cc2)C1)c1cccc(OCCN2CCOCC2)c1 (racemic) | 
25 |  |  |  | 28 | O=C(Nc1ccccc1)N(CC1CCCC(NCc2cccc(Cl)c2)C1)c1cccc(OCCN2CCOCC2)c1 (racemic) | 
